Screening data: PubChem, Johns Hopkins Ion Channel Center
Shown are actives, neighbours in structure and some others; about 3.7% of the full set was active somewhere.
hERG rescue = hERG (human) protection from proarrhythmic block; CHO-hERG, FluxOR thallium flux, dofetilide IC70 present; activation (rescue from dofetilide block), less the hit threshold, % at 10 µM; AID 1511; 0.51% of 310,000 active; Q12809;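 active = activation above the mean of controls blocked by dofetilide plus 5 SD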;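 also: thallium influx through hERG after potassium depolarization seen as dye fluorescence rise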
KCNQ1 pot = human KCNQ1 channel potentiation or activation; CHO-K1 KCNQ1, thallium flux FluxOR fluorescence; active compounds read high; B-score at 10 µM; 0.35% of 310,000 active;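 active = fluorescence ratio B-score, a plate-corrected score, at least three library SD, with initial intensity B-score within 5 SD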
Target sequence (P51787 whole entry, looked up): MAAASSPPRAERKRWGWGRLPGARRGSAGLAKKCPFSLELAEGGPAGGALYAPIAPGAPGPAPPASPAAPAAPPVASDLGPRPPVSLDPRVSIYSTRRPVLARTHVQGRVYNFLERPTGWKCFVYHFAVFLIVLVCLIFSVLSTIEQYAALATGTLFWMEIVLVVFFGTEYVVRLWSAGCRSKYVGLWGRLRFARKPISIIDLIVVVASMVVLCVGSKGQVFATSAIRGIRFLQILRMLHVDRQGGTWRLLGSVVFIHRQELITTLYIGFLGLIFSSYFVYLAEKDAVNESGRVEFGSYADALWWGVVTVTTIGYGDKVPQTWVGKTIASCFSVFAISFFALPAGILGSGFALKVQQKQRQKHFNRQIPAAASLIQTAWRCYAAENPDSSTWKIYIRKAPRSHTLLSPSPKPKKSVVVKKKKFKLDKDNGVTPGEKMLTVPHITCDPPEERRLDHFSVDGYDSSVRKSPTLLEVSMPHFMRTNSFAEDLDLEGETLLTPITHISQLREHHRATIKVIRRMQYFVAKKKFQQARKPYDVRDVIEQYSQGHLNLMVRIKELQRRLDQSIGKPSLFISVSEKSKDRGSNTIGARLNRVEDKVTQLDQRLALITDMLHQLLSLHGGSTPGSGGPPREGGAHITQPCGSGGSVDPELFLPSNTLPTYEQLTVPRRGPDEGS
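Test system: CHO-K1 cells stably expressing KCNQ1 / Medium: assay buffer / Also added: depolarizing K+/Tl+ stimulus, K2SO4 and Tl2SO4 each 12.5 mM in 5x stock / Incubation: 90 min dye loading and 20 min compound exposure, both at room temperature / Signal: thallium influx via FluxOR fluorescence, kinetic imaging / Evaluation: B score of baseline-normalized fluorescence ratio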
KCNK9 block = inhibitors of human KCNK9 two-pore domain potassium channel. Q9NPC2. B-score at 10 µM. HEK293 KCNK9, FluxOR thallium flux fluorescence; active compounds read low. 1.2% of 310,000 active;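 active = ratio B-score over 3 SD below the library mean, with starting fluorescence within 5 SD of its mean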;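 also: negative B-score means less thallium flux so channel inhibition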
Kir21 inh = Kir2.1 (mouse) channel inhibition. B-score at 10 µM. P35561. HEK293-Kir2.1, FluxOR thallium flux fluorescence; active compounds read low. AID 1672. 0.85% of 310,000 active;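 active = fluorescence ratio B-score at or below minus 3 SD of library scores, with starting-brightness B-score within 2 SD, cut at about -4.2 in these data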;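 also: channel flux triggered by added potassium and thallium sulfate stimulus; B-score of peak minus minimum fluorescence over baseline after thallium stimulus; more negative B-score means stronger Kir2.1 block with less thallium influx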
KCNQ1 block = blocks the human KCNQ1 potassium channel; P51787; CHO-K1 KCNQ1, FluxOR thallium flux fluorescence; active compounds read high; B-score at 10 µM; 1.3% of 310,000 active;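 active = compounds whose thallium flux B-score, printed positive for inhibition, exceeds three library SD while starting fluorescence stays within three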;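 also: channel opened by potassium depolarization with thallium stimulus after 20 min compound exposure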
KCNK3 inh = human KCNK3 channel inhibition, primary screen; O14649; CHO-KCNK3 thallium flux, FluxOR fluorescence; active compounds read low; B-score at 10 µM; 0.84% of 340,000 active; AID 602410;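 active = B-score under library mean minus 4 SD, starting fluorescence ratio at most library mean plus 5 SD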;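 also: more negative B-score means stronger inhibition of thallium flux through KCNK3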
KCNK9 block conf = confirmation of human KCNK9 potassium channel inhibitors; shares compounds with KCNK9 block; HEK293 KCNK9 cells, FluxOR thallium flux fluorescence; inhibition, % at 10 µM; 43% of 4,900 active;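 active = thallium signal inhibited by more than 5 SD of the compound-free buffer control wells, on both duplicate plates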;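 also: 0% = assay buffer control wells without compound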
Kir21 sel = selectivity of KCNK9 modulators against mouse Kir2.1. AID 492993. inhibition, % at 10 µM. Kir2.1 cells, FluxOR thallium flux fluorescence. 4% of 4,900 active. shares compounds with KCNK9 block;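 active = thallium signal drop more than 5 SD beyond the mean of the no-compound control wells, seen in both duplicate plates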;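 also: signal is fluorescence rise after thallium addition divided by baseline fluorescence; plate controls were assay buffer only for no effect and full block by chlorpromazine control for full effect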
KCNK9 uninduced = second counter-screen for KCNK9 modulators: effect in non-induced cells | 40% of 4,900 active | shares compounds with KCNK9 block | inhibition, % at 10 µM | non-induced KCNK9-HEK293, FluxOR thallium flux;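 active = thallium signal drop beyond 5 SD of the untreated control mean, on both duplicate plates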;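 also: plate controls were buffer only IC0 wells for no effect and SID17386958 at its maximal inhibitory level for full effect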
KCNK3 confirm = human KCNK3 channel inhibition, confirmation assay; ratio percent of control, % at 10 µM; 99% of 2,400 active; shares compounds with KCNK3 inh; CHO-KCNK3 thallium flux, FluxOR fluorescence; 0% buffer, 100% carvedilol maximal block; AID 651638;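 active = ratio percent of control, averaged over triplicates, above buffer control mean plus 5 SD, cut at about 64% in these data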;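 also: ratio is the fluorescence rise from min to max over baseline after thallium stimulus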
KCNK3 uninduced = KCNK3 inhibitor counter-screen hit in non-induced cells; shares compounds with KCNK3 inh; non-induced KCNK3 parental cells, FluxOR thallium flux; active compounds read low; thallium flux ratio (lower = more inhibition) at 10 µM; 40% of 2,400 active; AID 651747;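 active = thallium flux ratio, averaged over three wells, more than 5 SD below the buffer control mean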;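 also: host cells are CHO cells without KCNK3 induction; ratio is peak minus trough fluorescence over baseline then normalized to buffer controls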
* hit, by the source's call.

`Fc1ccc(C(c2nnnn2CCc2ccccc2)N2CCCc3ccccc32)cc1` (stereo not drawn) gave hERG rescue -5, KCNQ1 pot inactive, KCNK9 block -8.3*, Kir21 inh -0.01, KCNQ1 block inactive, KCNK3 inh -9.1*, KCNK9 block conf 34%*, Kir21 sel inactive, KCNK9 uninduced 36%*, KCNK3 confirm 93* and KCNK3 uninduced 0.14*.
For CC1(C)CC(=O)C2=C(C1)N=C1c3ccccc3C(=O)C1C2c1ccc(Cl)cc1 (stereo not drawn) the results were hERG rescue -11, KCNQ1 pot inactive, KCNK9 block -12*, Kir21 inh -0.01, KCNQ1 block inactive, KCNK3 inh -15*, KCNK9 block conf 55%*, Kir21 sel inactive, KCNK9 uninduced 40%*, KCNK3 confirm 122* and KCNK3 uninduced 0.14*.
COc1ccc(CNc2oc(COc3ccccc3)nc2C#N)cc1 was read as hERG rescue -12, KCNQ1 pot inactive, KCNK9 block inactive, Kir21 inh -0.79, KCNQ1 block inactive, KCNK3 inh -8.9*, KCNK3 confirm 117* and KCNK3 uninduced 0.16*.
Screening COC(=O)c1ccc(CN2C(=O)NC3(CCC(C)CC3)C2=O)cc1 (stereo not drawn) returned hERG rescue -11, KCNQ1 pot inactive, KCNK9 block inactive, Kir21 inh 0.29, KCNQ1 block inactive and KCNK3 inh inactive.
Screening Fc1ccc(C(c2nnnn2C2CCCC2)N2CCc3ccccc32)cc1 (stereo not drawn) returned hERG rescue -12, KCNQ1 pot inactive, KCNK9 block -9.5*, Kir21 inh -0.24, KCNQ1 block inactive, KCNK3 inh -9.3*, KCNK9 block conf 38%*, Kir21 sel inactive, KCNK9 uninduced 46%*, KCNK3 confirm 107* and KCNK3 uninduced inactive.
Screening CCc1cc(C(=O)Nc2cc(S(=O)(=O)N(C)C)ccc2C)sc1C returned hERG rescue -10, KCNQ1 pot inactive, KCNK9 block inactive, Kir21 inh 0.05, KCNQ1 block inactive, KCNK3 inh -9.3*, KCNK3 confirm 90* and KCNK3 uninduced inactive.
For Cc1ccc(SCCN2CCN(CCc3ccccc3)CCC2=O)cc1 the results were hERG rescue -11, KCNQ1 pot inactive, KCNK9 block inactive, Kir21 inh 0.47, KCNQ1 block inactive, KCNK3 inh inactive, KCNK9 block conf inactive, Kir21 sel inactive and KCNK9 uninduced inactive.
Cc1ccc(S(=O)(=O)NC2CC2)cc1[N+](=O)[O-] was read as hERG rescue 2, KCNQ1 pot inactive, KCNK9 block inactive, Kir21 inh 0.04, KCNQ1 block inactive and KCNK3 inh inactive.
Screening CCOC(=O)c1c(C)[nH]c(C(C)=NNC(=O)Cn2nc(C)cc2C)c1C returned KCNK3 inh inactive.
Screening COc1ccccc1N1CCN(C(=O)CSc2nc3ccccc3nc2N2CCC(C)CC2)CC1 returned hERG rescue -15, KCNQ1 pot inactive, KCNK9 block inactive, Kir21 inh -1.1, KCNQ1 block inactive, KCNK3 inh inactive, KCNK9 block conf inactive, Kir21 sel inactive and KCNK9 uninduced inactive.
For Cc1ccc(C(=O)NCCSc2ccc(Cl)cc2)cc1[N+](=O)[O-] the results were hERG rescue -23, KCNQ1 pot inactive, KCNK9 block inactive, Kir21 inh -3.5, KCNQ1 block inactive, KCNK3 inh inactive, KCNK9 block conf inactive, Kir21 sel inactive and KCNK9 uninduced inactive.
`O=C(CC12CC3CC(CC(C3)C1)C2)NC(=S)NCc1ccco1` gave hERG rescue -26, KCNQ1 pot inactive, KCNK9 block inactive, Kir21 inh -0.01, KCNQ1 block 6*, KCNK3 inh inactive, KCNK9 block conf inactive, Kir21 sel inactive and KCNK9 uninduced inactive.
For O=C(Cc1cccc2ccccc12)Nc1nc(-c2cccc([N+](=O)[O-])c2)cs1 the results were hERG rescue -11, KCNQ1 pot inactive, KCNK9 block inactive, Kir21 inh -0.86, KCNQ1 block inactive and KCNK3 inh inactive.
For CC(=O)Nc1ccc(S(=O)(=O)Nc2nc3ccccc3nc2-n2ccc(=NC(=O)c3ccc(F)cc3)cc2)cc1 the results were hERG rescue 0, KCNQ1 pot inactive, KCNK9 block inactive, Kir21 inh -0.14, KCNQ1 block inactive and KCNK3 inh inactive.
Screening COC(=O)C1=C(C)N(C)C(C)=C(C(=O)OC)C1c1ccncc1 returned hERG rescue -14, KCNQ1 pot inactive, KCNK9 block inactive, Kir21 inh -0.67, KCNQ1 block inactive and KCNK3 inh inactive.
Screening CCOc1ncccc1C(=O)Nc1cccc(-c2nc3cccnc3s2)c1 returned hERG rescue -11, KCNQ1 pot inactive, KCNK9 block -10*, Kir21 inh 0.05, KCNQ1 block inactive, KCNK3 inh -9.6*, KCNK9 block conf inactive, Kir21 sel inactive, KCNK9 uninduced inactive, KCNK3 confirm 101* and KCNK3 uninduced inactive.
Screening CC1CCC(C(C)C)C(OC(=O)Cn2c(-c3ccc(Cl)cc3)[n+](C)c3ccccc32)C1 (stereo not drawn) returned hERG rescue -36, KCNQ1 pot inactive, KCNK9 block -12*, Kir21 inh -15*, KCNQ1 block 10*, KCNK3 inh -11*, KCNK9 block conf 66%*, Kir21 sel 80%*, KCNK9 uninduced inactive, KCNK3 confirm 119* and KCNK3 uninduced inactive.
For C=CCN(c1ccccc1)S(=O)(=O)c1ccc2c(c1)N(C(C)=O)CCO2 the results were hERG rescue -10, KCNQ1 pot inactive, KCNK9 block inactive, Kir21 inh -2.9, KCNQ1 block inactive and KCNK3 inh inactive.
